Tests used:
[1] = (§1) Partition coefficient (logP) measured in a mixture of 1-octanol/phosphate buffer (0.1 M, pH 7.4); type: physicochemical
Procedure, shortened: (§2)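 Labeled ester or metabolite added to 1:1 1-octanol/0.1 M phosphate buffer pH 7.4, shaken vigorously, equilibrated 1 h at room temperature. Phase radioactivity counted by gamma or liquid scintillation counter, purity checked by TLC. Value = organic/aqueous concentration ratio.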

[2] = as §1; type: physicochemical; procedure, shortened: as §2; remark: listed apart in the source
[3] = First-order hydrolysis rate constant in rat cerebral cortical homogenate at a unit tissue concentration (g/mL) without inhibitor; type: ADME, tissue-based
Procedure, shortened: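 Rat (Wistar, male, 8 wk, 210-230 g, n=3) cerebral cortex homogenized in ice-cold 0.1 M phosphate buffer pH 7.4 and diluted. Labeled ester (15 kBq) added to start reaction. Unchanged ester and metabolite separated by TLC and quantified by phosphor imaging. Rate = −ln(A2/A1)/(T2−T1)/C. Statistics by Games-Howell test.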

[4] = target: T1, Acetylcholinesterase (Rattus norvegicus) (UniProt P37136); assay: Specificity for rat brain acetylcholinesterase as rate of hydrolysis using BW284c51
T1 sequence (whole entry): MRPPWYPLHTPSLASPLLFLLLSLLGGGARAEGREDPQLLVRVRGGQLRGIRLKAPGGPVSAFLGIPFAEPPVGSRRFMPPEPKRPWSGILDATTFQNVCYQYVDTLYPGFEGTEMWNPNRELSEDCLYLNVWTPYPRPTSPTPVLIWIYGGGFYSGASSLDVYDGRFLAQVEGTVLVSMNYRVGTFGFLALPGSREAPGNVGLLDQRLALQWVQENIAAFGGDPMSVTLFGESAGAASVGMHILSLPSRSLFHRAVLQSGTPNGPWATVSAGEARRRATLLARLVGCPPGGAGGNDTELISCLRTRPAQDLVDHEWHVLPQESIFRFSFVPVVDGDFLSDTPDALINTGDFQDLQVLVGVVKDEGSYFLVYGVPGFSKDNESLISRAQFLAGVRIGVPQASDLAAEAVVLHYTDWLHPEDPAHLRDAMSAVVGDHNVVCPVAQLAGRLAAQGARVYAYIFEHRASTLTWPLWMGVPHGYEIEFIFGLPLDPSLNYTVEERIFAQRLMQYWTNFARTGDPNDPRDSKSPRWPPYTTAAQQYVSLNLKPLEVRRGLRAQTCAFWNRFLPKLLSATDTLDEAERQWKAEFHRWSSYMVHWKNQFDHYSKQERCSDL
Procedure, shortened: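 Rat cerebral cortex homogenate (Wistar, male, 8 wk, n=3) in 0.1 M phosphate buffer pH 7.4, run with labeled ester (15 kBq) with or without BW284c51 (30 nM). Hydrolysis rate measured by TLC and phosphor imaging of remaining ester. Specificity = […].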

[5] = tested as the 18F-labelled form
[6] = tested as the 11C-labelled form

`CC(=O)OCC1CCN(CC[18F])CC1` showed a logD [1] of 0.04, a logD [2] of -1.3 and a Total rate [3] of 1.67 min⁻¹.

Work on `CC(=O)OC1CCN(CC[18F])CC1` yielded a logD [1] of -0.11, a logD [2] of -1.9 and a Total rate [3] of 0.1 min⁻¹.

Work on `CC(=O)OCC1CCN(CCF)CC1` yielded a Specificity [4, 5] of 86%.

`CCC(=O)OC1CCN(C)CC1` gave a Specificity [4, 6] of 82%.

Work on `CC(=O)OC1CCN(CCF)CC1` yielded a Specificity [4, 5] of 65%.

Work on `CC(=O)OC1CCN([11CH3])CC1` yielded a logD [1] of -0.3, a logD [2] of -2.2 and a Total rate [3] of 1.73 min⁻¹.

`CC(=O)OC1CCN(C)CC1` gave a Specificity [4, 6] of 97%.

In the case of `CCC(=O)OC1CCN([11CH3])CC1`, the logD [1] is reported as -0.22, the logD [2] is reported as -2.2 and the Total rate [3] is reported as 0.41 min⁻¹.
